Measured values taken from ChEMBL document CHEMBL1255169, “Synthesis, structure-affinity relationships, and radiolabeling of selective high-affinity 5-HT4 receptor ligands as prospective imaging probes for positron emission tomography” (J Med Chem, 2010).
Calls of active or inactive are those of the source. The calls are words filed in the database; no cut-off is given here.

Columns and labels:
[1] = target: T1, 5-hydroxytryptamine receptor 4 (Homo sapiens, UniProt Q13639); assay: Displacement of [3H]GR113808 from human recombinant 5HT4 receptor expressed in HEK293 cells; format: cell-based
[2] = target: T1, 5-hydroxytryptamine receptor 4; assay: Antagonist activity at 5HT4 receptor expressed in HEK293/L9 cells by cAMP assay; format: functional, cell-based
[3] = target: T1, 5-hydroxytryptamine receptor 4; assay: Inverse agonist activity at 5HT4 receptor expressed in HEK293/L9 cells by cAMP assay; format: functional, cell-based
[4] = target: T1, 5-hydroxytryptamine receptor 4; assay: Agonist activity at 5HT4 receptor expressed in HEK293/L9 cells by cAMP assay; format: functional, cell-based
[5] = target: 5-hydroxytryptamine receptor 4 (Cavia porcellus, UniProt O70528); assay: Displacement of [3H]GR113808 from 5HT4 receptor in guinea pig striatal membranes; format: cell membranes, Striatum, Membrane
[6] = target: T2, Alpha-2C adrenergic receptor (Homo sapiens, UniProt P18825); assay: Binding affinity to human adrenergic Alpha-2C receptor
T2 sequence (P18825 whole entry): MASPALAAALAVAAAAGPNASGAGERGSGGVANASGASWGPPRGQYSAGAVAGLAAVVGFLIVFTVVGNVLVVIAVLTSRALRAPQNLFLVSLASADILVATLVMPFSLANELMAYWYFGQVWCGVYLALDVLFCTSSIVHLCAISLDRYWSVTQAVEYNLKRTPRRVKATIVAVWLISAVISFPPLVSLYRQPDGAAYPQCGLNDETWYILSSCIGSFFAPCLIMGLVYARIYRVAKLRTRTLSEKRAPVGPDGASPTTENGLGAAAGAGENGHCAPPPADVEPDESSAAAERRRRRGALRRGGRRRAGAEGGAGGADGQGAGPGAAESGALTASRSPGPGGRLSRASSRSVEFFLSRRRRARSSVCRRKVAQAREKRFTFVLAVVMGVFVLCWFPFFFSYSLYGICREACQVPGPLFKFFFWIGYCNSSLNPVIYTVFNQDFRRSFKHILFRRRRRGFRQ

[7] = target: 5-hydroxytryptamine receptor 2B (Homo sapiens, UniProt P41595); assay: Binding affinity to human 5-HT2B receptor
D(2) dopamine receptor = D(2) dopamine receptor (Rattus norvegicus, UniProt P61169); assay: Binding affinity to rat dopamine D2 receptor
[8] = target: 5-hydroxytryptamine receptor 1D (Homo sapiens, UniProt P28221); assay: Binding affinity to human 5-HT1D receptor
[9] = target: T3, Alpha-1A adrenergic receptor (Homo sapiens, UniProt P35348); assay: Binding affinity to human adrenergic alpha1A receptor
T3 sequence (P35348 whole entry): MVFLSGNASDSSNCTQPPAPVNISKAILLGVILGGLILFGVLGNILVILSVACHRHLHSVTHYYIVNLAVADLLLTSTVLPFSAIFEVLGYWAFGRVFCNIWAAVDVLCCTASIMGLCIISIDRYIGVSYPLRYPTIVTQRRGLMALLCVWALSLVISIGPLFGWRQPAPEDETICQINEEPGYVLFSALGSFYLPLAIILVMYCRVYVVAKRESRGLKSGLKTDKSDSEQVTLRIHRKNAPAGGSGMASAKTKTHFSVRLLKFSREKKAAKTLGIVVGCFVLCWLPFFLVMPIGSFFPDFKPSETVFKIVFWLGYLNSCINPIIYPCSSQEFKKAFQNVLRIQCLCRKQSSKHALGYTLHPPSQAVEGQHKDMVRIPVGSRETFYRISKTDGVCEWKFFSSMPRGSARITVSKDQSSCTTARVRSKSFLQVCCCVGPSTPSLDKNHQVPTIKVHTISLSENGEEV

D(3) dopamine receptor = D(3) dopamine receptor (Rattus norvegicus, UniProt P19020); assay: Binding affinity to rat dopamine D3 receptor
[10] = target: T4, Alpha-1B adrenergic receptor (Homo sapiens, UniProt P35368); assay: Binding affinity to human adrenergic Alpha-1B receptor
T4 sequence (P35368 whole entry): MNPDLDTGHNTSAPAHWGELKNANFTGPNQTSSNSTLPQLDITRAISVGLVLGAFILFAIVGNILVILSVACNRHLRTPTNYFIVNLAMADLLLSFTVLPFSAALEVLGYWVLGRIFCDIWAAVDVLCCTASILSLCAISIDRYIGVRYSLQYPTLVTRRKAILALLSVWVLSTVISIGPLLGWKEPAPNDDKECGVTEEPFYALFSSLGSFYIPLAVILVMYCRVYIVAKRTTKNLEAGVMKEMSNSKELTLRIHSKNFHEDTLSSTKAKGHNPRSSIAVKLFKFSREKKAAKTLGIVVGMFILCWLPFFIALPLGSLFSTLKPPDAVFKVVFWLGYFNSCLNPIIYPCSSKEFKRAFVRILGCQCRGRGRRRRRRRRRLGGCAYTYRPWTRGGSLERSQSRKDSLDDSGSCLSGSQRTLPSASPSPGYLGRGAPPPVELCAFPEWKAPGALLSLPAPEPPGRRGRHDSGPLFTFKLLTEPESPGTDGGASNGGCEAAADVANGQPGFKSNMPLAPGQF

Histamine H3 receptor = Histamine H3 receptor (Cavia porcellus, UniProt Q9JI35); assay: Binding affinity to guinea pig histamine H3 receptor
D(4) dopamine receptor = target: T5, D(4) dopamine receptor (Rattus norvegicus, UniProt P30729); assay: Binding affinity to rat dopamine D4 receptor
T5 sequence (P30729 whole entry): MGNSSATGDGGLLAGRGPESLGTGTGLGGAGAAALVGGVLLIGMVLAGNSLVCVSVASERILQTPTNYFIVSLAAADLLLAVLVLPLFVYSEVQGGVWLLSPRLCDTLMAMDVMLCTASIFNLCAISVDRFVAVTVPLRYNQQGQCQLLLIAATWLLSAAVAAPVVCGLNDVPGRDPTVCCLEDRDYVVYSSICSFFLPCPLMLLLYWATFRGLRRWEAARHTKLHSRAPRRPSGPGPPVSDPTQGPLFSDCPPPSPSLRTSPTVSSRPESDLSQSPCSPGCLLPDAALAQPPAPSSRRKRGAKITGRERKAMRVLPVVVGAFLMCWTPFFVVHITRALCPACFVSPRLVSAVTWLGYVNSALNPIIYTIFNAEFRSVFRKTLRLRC

[11] = Binding affinity to rat sigma 2 receptor
[12] = target: T6, 5-hydroxytryptamine receptor 2C (Homo sapiens, UniProt P28335); assay: Binding affinity to human 5-HT2C receptor
T6 sequence (P28335 whole entry): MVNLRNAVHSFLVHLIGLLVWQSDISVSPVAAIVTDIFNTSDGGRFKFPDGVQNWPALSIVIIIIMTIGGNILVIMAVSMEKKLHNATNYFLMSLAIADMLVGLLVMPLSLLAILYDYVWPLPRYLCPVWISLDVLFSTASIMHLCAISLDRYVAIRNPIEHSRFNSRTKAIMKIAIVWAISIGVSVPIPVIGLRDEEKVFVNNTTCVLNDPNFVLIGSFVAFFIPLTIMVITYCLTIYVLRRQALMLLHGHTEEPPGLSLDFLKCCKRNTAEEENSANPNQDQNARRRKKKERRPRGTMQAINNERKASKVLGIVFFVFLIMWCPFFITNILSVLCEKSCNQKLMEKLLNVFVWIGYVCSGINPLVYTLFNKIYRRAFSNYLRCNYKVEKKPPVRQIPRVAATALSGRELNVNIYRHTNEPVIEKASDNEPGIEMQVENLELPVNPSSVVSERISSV

[13] = target: Sigma non-opioid intracellular receptor 1 (Rattus norvegicus, UniProt Q9R0C9); assay: Binding affinity to rat sigma 1 receptor
[14] = target: T7, Alpha-2B adrenergic receptor (Homo sapiens, UniProt P18089); assay: Binding affinity to human adrenergic alpha2B receptor
T7 sequence (P18089 whole entry): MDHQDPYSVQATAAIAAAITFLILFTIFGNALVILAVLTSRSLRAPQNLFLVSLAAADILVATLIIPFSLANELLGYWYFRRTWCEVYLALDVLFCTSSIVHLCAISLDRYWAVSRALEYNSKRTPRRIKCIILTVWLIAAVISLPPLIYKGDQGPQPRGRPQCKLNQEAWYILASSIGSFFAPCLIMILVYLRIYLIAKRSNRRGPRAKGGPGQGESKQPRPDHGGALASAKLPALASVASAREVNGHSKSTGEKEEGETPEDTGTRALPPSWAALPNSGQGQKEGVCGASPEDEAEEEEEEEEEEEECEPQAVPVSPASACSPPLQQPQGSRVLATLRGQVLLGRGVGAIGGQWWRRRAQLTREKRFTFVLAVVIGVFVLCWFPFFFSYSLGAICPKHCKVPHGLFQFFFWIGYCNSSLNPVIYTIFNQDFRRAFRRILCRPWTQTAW
Method in brief: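 Radioligand binding run by the NIMH Psychoactive Drug Screening Program as part of a broad receptor and binding-site panel, which included α1A, α1B, α1D and α2A–C subtypes. Affinity is expressed as Ki.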

5-hydroxytryptamine receptor 4 (Cavia porcellus, UniProt O70528), sequence (O70528 whole entry): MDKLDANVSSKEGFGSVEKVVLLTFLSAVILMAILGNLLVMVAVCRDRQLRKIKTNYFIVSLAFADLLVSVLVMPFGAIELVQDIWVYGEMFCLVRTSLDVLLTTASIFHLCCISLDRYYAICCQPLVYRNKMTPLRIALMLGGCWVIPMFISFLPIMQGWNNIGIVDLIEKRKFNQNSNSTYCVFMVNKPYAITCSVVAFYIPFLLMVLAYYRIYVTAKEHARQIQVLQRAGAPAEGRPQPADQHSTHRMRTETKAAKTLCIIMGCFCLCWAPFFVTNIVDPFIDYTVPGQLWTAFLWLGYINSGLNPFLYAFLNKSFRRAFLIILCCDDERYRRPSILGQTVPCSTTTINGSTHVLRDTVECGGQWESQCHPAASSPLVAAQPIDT
T1 sequence (Q13639 whole entry): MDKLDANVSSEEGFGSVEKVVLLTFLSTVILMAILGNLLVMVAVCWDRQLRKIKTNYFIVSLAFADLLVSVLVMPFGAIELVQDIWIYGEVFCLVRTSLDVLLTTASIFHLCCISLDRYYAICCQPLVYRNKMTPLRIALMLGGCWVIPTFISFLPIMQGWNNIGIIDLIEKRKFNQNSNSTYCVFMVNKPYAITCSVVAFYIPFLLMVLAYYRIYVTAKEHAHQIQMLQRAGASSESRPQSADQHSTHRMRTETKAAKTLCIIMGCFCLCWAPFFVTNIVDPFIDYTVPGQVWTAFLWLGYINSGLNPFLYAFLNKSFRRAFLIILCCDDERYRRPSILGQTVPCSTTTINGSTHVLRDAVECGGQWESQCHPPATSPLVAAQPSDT
Histamine H3 receptor, sequence (Q9JI35 whole entry): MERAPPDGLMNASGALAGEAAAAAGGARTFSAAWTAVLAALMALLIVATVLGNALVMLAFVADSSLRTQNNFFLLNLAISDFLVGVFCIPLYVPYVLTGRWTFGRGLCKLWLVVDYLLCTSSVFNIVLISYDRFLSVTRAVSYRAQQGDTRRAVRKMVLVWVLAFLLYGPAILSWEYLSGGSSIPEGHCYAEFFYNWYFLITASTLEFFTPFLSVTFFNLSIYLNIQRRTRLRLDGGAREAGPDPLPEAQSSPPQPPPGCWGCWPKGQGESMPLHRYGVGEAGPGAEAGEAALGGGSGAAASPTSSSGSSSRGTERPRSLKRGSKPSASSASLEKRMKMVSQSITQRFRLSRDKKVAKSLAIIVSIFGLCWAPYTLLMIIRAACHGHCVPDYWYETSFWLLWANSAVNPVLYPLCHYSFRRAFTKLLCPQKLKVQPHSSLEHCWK
5-hydroxytryptamine receptor 2B, sequence (P41595 whole entry): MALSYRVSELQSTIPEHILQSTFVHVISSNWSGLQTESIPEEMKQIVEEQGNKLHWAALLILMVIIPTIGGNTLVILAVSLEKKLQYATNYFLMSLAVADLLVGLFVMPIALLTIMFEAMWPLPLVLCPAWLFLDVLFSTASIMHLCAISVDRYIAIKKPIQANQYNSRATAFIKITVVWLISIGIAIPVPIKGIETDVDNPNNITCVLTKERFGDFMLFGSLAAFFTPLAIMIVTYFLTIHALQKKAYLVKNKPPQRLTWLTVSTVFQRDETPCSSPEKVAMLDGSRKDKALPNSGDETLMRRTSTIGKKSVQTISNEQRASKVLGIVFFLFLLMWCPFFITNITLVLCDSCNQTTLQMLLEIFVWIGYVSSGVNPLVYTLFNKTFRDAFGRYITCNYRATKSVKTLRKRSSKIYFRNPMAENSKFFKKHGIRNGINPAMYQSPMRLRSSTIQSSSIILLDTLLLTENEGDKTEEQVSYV
D(3) dopamine receptor, sequence (P19020 whole entry): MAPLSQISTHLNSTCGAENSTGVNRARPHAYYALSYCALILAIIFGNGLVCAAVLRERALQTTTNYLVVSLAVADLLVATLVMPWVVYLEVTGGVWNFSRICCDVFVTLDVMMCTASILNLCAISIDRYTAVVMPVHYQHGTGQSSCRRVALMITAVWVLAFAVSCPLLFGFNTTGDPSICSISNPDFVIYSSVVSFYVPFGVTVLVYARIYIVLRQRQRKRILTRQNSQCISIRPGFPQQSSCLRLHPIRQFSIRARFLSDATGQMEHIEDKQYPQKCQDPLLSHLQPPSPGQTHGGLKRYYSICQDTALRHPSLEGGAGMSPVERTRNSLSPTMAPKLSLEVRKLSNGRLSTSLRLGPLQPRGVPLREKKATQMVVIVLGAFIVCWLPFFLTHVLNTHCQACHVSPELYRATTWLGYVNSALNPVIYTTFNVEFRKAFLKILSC
Sigma non-opioid intracellular receptor 1, sequence (Q9R0C9 whole entry): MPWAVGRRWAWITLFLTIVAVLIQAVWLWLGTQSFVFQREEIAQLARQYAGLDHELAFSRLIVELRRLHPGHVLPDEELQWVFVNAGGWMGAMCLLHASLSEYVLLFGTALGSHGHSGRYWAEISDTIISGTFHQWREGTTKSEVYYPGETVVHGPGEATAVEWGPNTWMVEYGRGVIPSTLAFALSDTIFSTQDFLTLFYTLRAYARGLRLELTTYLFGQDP
5-hydroxytryptamine receptor 1D, sequence (P28221 whole entry): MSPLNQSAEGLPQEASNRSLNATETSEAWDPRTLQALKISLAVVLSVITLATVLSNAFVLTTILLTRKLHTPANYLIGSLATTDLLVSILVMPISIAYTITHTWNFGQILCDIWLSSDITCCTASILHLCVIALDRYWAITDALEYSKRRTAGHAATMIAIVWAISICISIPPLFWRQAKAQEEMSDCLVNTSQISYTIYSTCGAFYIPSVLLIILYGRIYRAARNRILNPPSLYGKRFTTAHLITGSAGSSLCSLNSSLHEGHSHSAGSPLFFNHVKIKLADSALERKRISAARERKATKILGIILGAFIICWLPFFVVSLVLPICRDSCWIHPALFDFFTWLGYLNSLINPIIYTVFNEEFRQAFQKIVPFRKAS
D(2) dopamine receptor, sequence (P61169 whole entry): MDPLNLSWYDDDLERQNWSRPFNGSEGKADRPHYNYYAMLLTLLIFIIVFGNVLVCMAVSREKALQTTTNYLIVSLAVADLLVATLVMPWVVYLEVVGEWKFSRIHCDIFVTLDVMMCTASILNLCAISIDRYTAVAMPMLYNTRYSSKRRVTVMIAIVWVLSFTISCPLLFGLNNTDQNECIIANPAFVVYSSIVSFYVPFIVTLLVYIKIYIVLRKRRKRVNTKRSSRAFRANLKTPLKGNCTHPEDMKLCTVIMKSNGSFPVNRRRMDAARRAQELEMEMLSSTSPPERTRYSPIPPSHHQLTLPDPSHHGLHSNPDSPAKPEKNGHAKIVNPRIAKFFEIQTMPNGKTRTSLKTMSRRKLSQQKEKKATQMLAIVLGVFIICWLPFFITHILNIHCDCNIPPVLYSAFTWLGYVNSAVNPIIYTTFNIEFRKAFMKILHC

Row | SMILES | Ki [1] [nM] | Efficacy [3] | EC50 [4] [nM] | Ki [5] [nM] | other results
1 | CCCCN1CCC(COC(=O)c2cc([N+](=O)[O-])c(N)c3c2OCCO3)CC1 | 7.8 | – | – | – | –
2 | CCCCN1CCC(COC(=O)c2cc(C)c(N)c3c2OCCO3)CC1 | 6.3 | – | – | – | Efficacy [2]: Active
3 | CCCCN1CCC(CNC(=O)c2ccc(N)c(OC)c2)CC1 | 8660 | – | – | – | –
4 | CCCCN1CCC(COC(=O)c2cc(C#N)c(NC)c3c2OCCO3)CC1 | 37 | Active | 15.8 | – | –
5 | CCCCN1CCC(COC(=O)c2ccc(N)c(OCCF)c2)CC1 | 11 | – | – | 0.215 | –
6 | CCCCN1CCC(COC(=O)c2cc(I)c(N)c3c2OCCO3)CC1 | – | – | – | 0.2 | –
7 | CCCCN1CCC(COC(=O)c2cc(F)c(N)c3c2OCCO3)CC1 | 2.1 | Active | 5.89 | 0.334 | Ki [6]: 593 nM; Ki [7]: 168 nM; Ki (D(2) dopamine receptor): 615 nM; Ki [8]: 2860 nM; Ki [9]: 87.6 nM; Ki (D(3) dopamine receptor): 1010 nM; Ki [10]: 9080 nM; Ki (Histamine H3 receptor): 5040 nM; Ki (D(4) dopamine receptor): 316 nM; Ki [11]: 12.9 nM; Ki [12]: 8360 nM; Ki [13]: 55 nM; Ki [14]: 773 nM
8 | CCCCN1CCC(COC(=O)c2cc(Br)c(NC)c3c2OCCO3)CC1 | 4.5 | Active | 10 | – | –
9 | CCCCCN1CCC(COC(=O)c2ccc(N)c(OC)c2)CC1 | 12 | – | – | – | –
10 | CCCCN1CCC(COC(=O)c2cc(C#N)c(N)c3c2OCCO3)CC1 | 33 | – | – | 0.45 | –
11 | CCCCN1CCC(COC(=O)c2ccc(N)c(OCF)c2)CC1 | 17 | – | – | 0.334 | –
12 | CCCCN1CCC(COC(=O)c2cc(I)c(NC)c3c2OCCO3)CC1 | 7.4 | Active | 20 | – | –
13 | CCCCN1CCC(COC(=O)c2ccc(NC)c3c2OCCO3)CC1 | 9.1 | Active | 8.91 | – | –
14 | CCCCN1CCC(COC(=O)c2ccc(N)c3c2OCCO3)CC1 | 1.4 | – | – | – | Efficacy [2]: Active
15 | CCCN1CCC(COC(=O)c2ccc(N)c(OC)c2)CC1 | 17 | – | – | 0.901 | –
